PubChem BioAssay AID2430 (Vanderbilt High Throughput Screening Facility, 2010)
Unmarked numbers belong to inactive results. How the calls were made is not given here.

target: Muscarinic acetylcholine receptor M2 (Homo sapiens) (UniProt P08172); test: M2 receptor positive allosteric modulation off-target check, dose response, selectivity assay for M1 muscarinic PAM project, cell-based, CHO-K1 M2/Gqi5, Fluo-4 calcium, ACh EC20 (AID 2430); conditions: CHO-K1 M2/Gqi5 calcium Fluo-4, ACh EC20 PAM mode; series mostly up to 30 µM; percent of max ACh response: at the top concentration
Sequence (P08172 whole entry, looked up): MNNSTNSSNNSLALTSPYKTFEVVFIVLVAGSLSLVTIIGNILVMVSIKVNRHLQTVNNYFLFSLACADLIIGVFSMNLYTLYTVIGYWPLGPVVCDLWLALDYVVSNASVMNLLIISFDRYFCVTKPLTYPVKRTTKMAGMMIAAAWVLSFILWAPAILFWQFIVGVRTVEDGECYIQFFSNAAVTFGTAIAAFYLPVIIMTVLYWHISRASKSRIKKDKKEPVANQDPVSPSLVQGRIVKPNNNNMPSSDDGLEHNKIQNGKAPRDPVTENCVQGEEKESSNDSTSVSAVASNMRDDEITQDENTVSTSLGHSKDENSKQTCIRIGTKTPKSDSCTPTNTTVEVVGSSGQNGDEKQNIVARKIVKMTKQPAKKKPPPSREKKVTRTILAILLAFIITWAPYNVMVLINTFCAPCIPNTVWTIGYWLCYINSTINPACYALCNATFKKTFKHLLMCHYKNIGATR
Outline: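 Test system: CHO-K1 cells transfected with human M2 receptor and Gqi5; buffer or medium: HEPES- and probenecid-supplemented HBSS, pH 7.4; also added: acetylcholine at roughly EC20 (submaximal) concentration; doses: test compound with 0.3% DMSO final; times: 37 °C dye loading, 1.5 min compound, 50 s ACh, 25 °C; measured by: calcium flux measured with Fluo-4 fluorescent dye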

Row | SMILES | percent of max ACh response
1 | Cn1cc(-c2cc(F)c(CN3C(=O)C(=O)c4ccccc43)c(F)c2)cn1 | 23.3%
2 | Cn1cc(-c2ccc(CN3C(=O)C(=O)c4ccccc43)c(F)c2)cn1 | 26.4%
3 | Cc1cc(NC(=O)CS(=O)(=O)c2cn(Cc3cc(Br)ccc3F)c3ccccc23)no1 | 13.4%
4 | O=C1C(=O)N(Cc2ccc(Oc3ccccc3)cc2)c2ccc(OC(F)(F)F)cc21 | 10.6%
